System: MS2 coat protein
Experiment: apparent Kd, MS2 coat protein; higher = weaker binding; RNA-MaP array; FMN 200 µM where present
Summary of the method: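 Apparent Kd: the median of filtered binding-curve fits from single clusters. Designs were transcribed on Illumina sequencing-chip clusters by stalled E. coli RNA polymerase and titrated with SNAP-549-labelled MS2 coat protein from 0.7 or 1.5 nM, doubling to 3 µM, in 100 mM Tris-HCl pH 7.5, 80 mM KCl, 4 mM MgCl2, BSA, DTT, yeast tRNA and Tween-20. Each series ran without and then with constant ligand, and green signal was normalised to red-channel RNA signal and control-cluster median Fmax.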

[1] = designed as: OFF switch for flavin mononucleotide, no ligand
[2] = ligand present: flavin mononucleotide, designed as: OFF switch for flavin mononucleotide
[3] = designed as: ON switch for flavin mononucleotide, no ligand
[4] = ligand present: flavin mononucleotide, designed as: ON switch for flavin mononucleotide

Sequence	apparent Kd [1]	apparent Kd [2]	apparent Kd [3]	apparent Kd [4]
ACAGACCAUCGAGGAUAUGAACAUGAGGAUCACCCAUGUAAGUGGAAGAUGGUGAUUCCUGGGCUUCAGAAGGCGAACGUCAGG	6.12 nM	11.8 nM		
AAGGACUGAGGAUAUGCGCGGGCAAGAUCCUCAAUCCCAAAACAUGAGGAUCACCCAUGUAGAAGGCAGAAAUA	25.8 nM	22.6 nM		
UGAUCGAGAGAUCUUAGAUUCUGGUAGGAUAUACAUAAAAUGCGCUUUACAUGAGGAUCACCCAUGUAGAAGGACUAGAGUCUA	7.54 nM	9.8 nM		
UGUCGGAGCAGAGGAUAUUACAUGAGGAUCACCCAUGUACGAACCAAUAGCUGGAAACAGCAAUGUAAGAAGGCUGCUCCGACA	11.3 nM	79 nM		
AGAAACUACGAGAAGGACAUGUGGUCCAAAACAAACAUGAGGAUCACCCAUGUAGGAUAUCGUAGUUUCAGGAUCGUGAGAUCA	284 nM	61.8 nM		
GGGUACAUCGGAGGAUAUCAUGUAAAUACAUGAGGAUCACCCAUGUCGAUGGAGACACCGGAGAUUGAGAAGGCCGAUGUACCG			643 nM	23.5 nM
AUUCAGCGAGGAUAUACAGGUUCUGGGUGAGGCUCGGCGAGACAUGAGGAUCACCCAUGUAGAAGGUGCUAGCC	341 nM	284 nM		
AAGAAUCAAGGAUAUGCAUGAUACGACAUGAGGAUCACCCAUGUCCUCAUGCGUAUCCUUGCAGAAGGUGAGUAUA	13.8 nM	17.1 nM		
AGGAAGCAAGGAUAUACGAGGAGAAGGUGGAGAGUUAAAGGACAUGAGGAUCACCCAUGUAGAAGGUGCGAGAA	59.7 nM	76.8 nM		
GGGUACAUCGGAGGAUAUCAUGUAAAUACAUGAGGAUCACCCAUGUCGUACGAGAGUACGGAGAUUGAGAAGGCCGAUGUACCG			24.9 nM	15.3 nM
CCAGCGUGUGUGAGGAUAUGCUGGUCCUUGGAUCAGCAGAAGGCACAUGAGGAUCACCCAUGUGAGUACGUUGG	16.9 nM	59.4 nM		
AUCAACUCGUCAGGAUAUACGUCACUGCGUCAGCAGUGUGGUAAGAUCACAUGAGGAUCACCCAUGUAGAAGGGACGAGCUGAU	12.5 nM	269 nM		
GACCUGAGUAAUAAUGUAGAAAUACAUGAGGAUCACCCAUGUAAGGAUAUGCAGUGGAAUACACUGCAGAAGGUACAUCUCAGG	16.6 nM	29.6 nM		
GGAAAACAUGAGGAUCACCCAUGUGAGGAUAUCGAUGUCCAAAAACAAGUGCGGGACUCGAGAAGGCACUUGGA	35 nM	23.2 nM		
UAAAAGGCAGGAUAUGCAGGUGACCCGACUCGCCGGGCUAAACAUGAGGAUCACCCAUGUAGAAGGGCCAAAAG	15.7 nM	43.6 nM		
AGCCAAGCAGGAUAUGCACGUAAUAACAUGAGGAUCACCCAUGUGACCGAUUUAUAUUCUGCAGAAGGGCUUGGAU	29 nM	118 nM		
GUUCAACAUGAGGAUCACCCAUGUAGAAGGCGCUCCGACAUUUUGUAGAACGAGGUGGGUGCGGGCGAGGAUAUACGUGGCGCU	48.4 nM	89.6 nM		
GUACUGACAGGAUAUACAUGAGGAUCACCCAUGUCCUUAUGCUGACAAAAGUCAGCGUGUAGAAGGGUCUGUAC	141 nM	385 nM		
GUCGGAAACGACAAUGAUAGGACUGAGGAUAUACGUAAUAUUAUCCAUACAUGAGGAUCACCCAUGUAGAAGGCAGUCCUAUCU	5.85 nM	6.02 nM		

Sequence	apparent Kd [1]	apparent Kd [2]	apparent Kd [3]	apparent Kd [4]
AACAUGUGAGGAUAUGAGAACAGCCGGGAGGGCUGUGUAAAUUAGAAGGCACAUGAGGAUCACCCAUGUGACCU	18.2 nM	27.8 nM		
AGCGACCAAGGAUAUACAUGAGGAUCACCCAUGUCGGCGACCUUCCUGGGAUUUCUUAGUAGAAGGUGGUCAAU	42.7 nM	86.9 nM		
AGAAAUAAAAAUGAGGAUAUGCAAAAGAAAACAUGAGGAUCACCCAUGUAAAAGAAAAUAAAUGGGCAGAAGGCAUGAAAUAAAGA			136 nM	44.9 nM
UGAUCUAUGUAGAAGGCCCAUAUCUAUAUUUAGGGAGGAUAUACAUGAGGAUCACCCAUGUAUAGAGCGAGUGGACUCGUCACC	18.1 nM	47.3 nM		
GGCGUGUUAGGAUAUCGCGGCGGCGGCGUUUGUUGUUGUUGUGAGAAGGAACAUGAGGAUCACCCAUGUGCGCC	18.4 nM	27.4 nM		
AGCUGUGGCAGAGGAUAUACUACCAUAAUCCAUUGCAAAUAGCGAUGGACAUGAGGAUCACCCAUGUAGAAGGCUGUCUCAGCA	68.2 nM	275 nM		
GCUCGAUGAGCUGUCUACAUGAGGAUCACCCAUGUAGAUGGGCAGGAUAUUUACGUGCUUUAUGUAGAGAAGGGCCCAUCGAGC				28.8 nM
GUAUCGUGAGGAUAUCAUGAUUGACUUUUAUUUUGUCAGCGUGAGAAGGCACAUGAGGAUCACCCAUGUGAUUA	22.6 nM	50.5 nM		
GUGCGUGGCUAGGAUAUUGUGGAGUUUAGUCAGCGAGAAGGAGCCACAUGAGGAUCACCCAUGUGGUGUAGCUC	17.2 nM	94.5 nM		
UUUGUCUGUGUGAGGAUAUACUUUUUUUGGUUUUUGUAGAAGGCACAUGAGGAUCACCCAUGUAUUUUGUUGUG	37.7 nM	50.2 nM		
AGCUGUGGCCGAGGAUAUCUAAAUUCUCAAAACGAAAUAUAAUCGAACAUGAGGAUCACCCAUGUAGAGAAGGCGGUCUCAGCA	39 nM	298 nM		
UGCCUGAGGCAAAGCUUUAGGUAUACAUGAGGAUCACCCAUGUAGGAUAUGGUAGGCUUUGCUUACCAGAAGGACAUGUUAAUU	19.8 nM	54.6 nM		
AGCUACGUUUCGUAGCAGUGUCAUCGAGAAGGCCUUAUUACAUGAGGAUCACCCAUGUGGACAUGGGAGGAUAUCGAUGAUACA			61.3 nM	8.06 nM
CGCUACUGCCAGAAGGACAUGAGGAUCACCCAUGUAGGAUAUGGGUGUCGAGGACCAGUGUAGAGAAACUACGCUACAGUAGCG			958 nM	57.6 nM
UCCGCUCGAGGAUAUACAUGAGGAUCACCCAUGUUUCCCUGUUGUUUGGCCUCAGGAUGUAGAAGGCGACGCUA	18.3 nM	23.6 nM		
UAUAUGUCAGGAUAUUGAUUGGGAUGGAAUUUAGUUUUGGUUAAGAAGGGACAUGAGGAUCACCCAUGUUCCUC	17.1 nM	18.4 nM		
GAAUGUAAAGAGAAGGGCUACUGGUUGAAACCUGCGGCCUCUGGAACAUGAGGAUCACCCAUGUAGCAGGAUAUCUUUGCGUCA	192 nM	29.5 nM		
GGUUAUGAAGGAUAUACAUGAGGAUCACCCAUGUUACGUACUUCGGGAUUCUGCCAGUGUAGAAGGUCAUGUCU	24.3 nM	49.2 nM		
CGUGACGACAUAGGAUAUUGAUACAUGAGGAUCACCCAUGUCACCCAUUUAUCUCAAAUUGUUGACAAGAAGGAUGUGGUCACG			16.7 nM	10.8 nM

Sequence	apparent Kd [1]	apparent Kd [2]	apparent Kd [3]	apparent Kd [4]
UCAUACGGUGAGGAUAUCUCCGCUAAAGUGUGUAGAGAAGGCGCUACAUGAGGAUCACCCAUGUUUAUGGGCAG	403 nM	228 nM		
GCAGCGACUGCAGGAUAUCAGCACGUGUAGUGCUGAGAAGGGCACAUGAGGAUCACCCAUGUGAUCAAUUAAUAGUCAUGCUGC	7.23 nM	15.9 nM		
UUAAAUCGAAACAUGAGGAUCACCCAUGUGUUGUGAUUAAUAUAGGAUAUGUGUAUACUUUUAUGACAGAAGGAUGAUAAUACU			12.3 nM	10.7 nM
GUACUGUAGUGAGGAUAUACGAGUUCGAUAGAACGGCGAUCCAUUUAUACAUGAGGAUCACCCAUGUAGAAGGCACUUCAGUAC	6.32 nM	53.9 nM		
UAAUAAUAAUAAUAGCAGAAUUACAUGAGGAUCACCCAUGUAUAGGAUAUCGUCAGGAAUACUGACGAGAAGGAUACAAACUGC	17.6 nM	21.9 nM		
CCGGAAACGGGUAGCUGACAUGAGGAUCACCCAUGUGAAACACAGGAUAUGGAUCCUAAUUGGAUCCAGAAGGGUGUCAGCUAC			247 nM	37.2 nM
GGUAAAUAAAGAGUACUGUUUUGAACAUGAGGAUCACCCAUGUAGGAUAUGCGAGUUUUGAAUUUGCAGAAGGACAUUUUUAGC	19.6 nM	20.4 nM		
UAUGAACAUGAGGAUCACCCAUGUGGUAAGAUCACAGGAUAUCACCUCGGACGUGCGAUGUGAGAAGGGUGAUGGU			585 nM	113 nM
CUGAUGUUAGGAUAUCAGGCGCCCGCCACUGGCAAGGCGCAUGAGAAGGGACAUGAGGAUCACCCAUGUAGUAA	26.3 nM	55.7 nM		
UAAAAGUCAGGAUAUGCGAGAGAUUGAAGUGUGGCAAGGUAGCAGAAGGGACAUGAGGAUCACCCAUGUGUGGC	52.4 nM	115 nM		
AUAUUAUAGAUCCAUUUAUUCAACAUGAGGAUCACCCAUGUGCAGGAUAUCGUGUGUUUUAUAAACGAGAAGGGCAAAUUCAUU	31.9 nM	96.7 nM		
ACAGUAUAUGUAGGAUAUCAUUGGCCAGGUAGGUGAGAAGGGCAUAGUACAUGAGGAUCACCCAUGUGUUGGUCCUCGCAGAAA	392 nM	233 nM		
GACCCUAAUGAGAAGGUGUGUAUAAAUUAUAUACAAGGAUAUCGGUCGAGCGUGUUGACAUGAGGAUCACCCAUGUUGAGGGUU			26.8 nM	10.4 nM
UUUACGUGAGGAUAUGCGAAUAGAACGUAAGACAUACAGACGCAGAAGGCACAUGAGGAUCACCCAUGUGAACC	20.5 nM	41.4 nM		
AUGUGACAUGAGGAUCACCCAUGUAAGGAUAUAUGACUAAGGACUUCCUUGGUAGCGCGUAGAAGGUACGUGAA	19.6 nM	20 nM		
GGACAUUUACAGAAGGGCAAUUUAUUUAUUGAUUAUUUAGUUCUGUUUUGCAGGAUAUGUAAUACAUGAGGAUCACCCAUGUCC			188 nM	74 nM
GUGCCUUGGGAGAAGGCCCAAUGCAAAGCAUCGGGAGGAUAUUCAUAUAAUAAAUAAACAUGAGGAUCACCCAUGUGGCACAAA			447 nM	33 nM
AAACAUGAGGAUCACCCAUGUAAACGAGAAGGGCGAGAGAGUAGAGGAUAGGAGAAAGAUGAGUCGCAGGAUAUCGACCUCAUA			16 nM	17 nM

From the EternaBench riboswitch data
